“And” between values parts separate entries of the source, which are not always exact repeats. Equal values may be shown once. Where a SMILES comes first, the peptide text is derived from it. The star is where a group is joined. Cbz = O=C(OCc1ccccc1)*
Key:
recombinant WT VCP [1] = target: T1, recombinant WT VCP (Mus musculus, UniProt Q01853); assay type: biochemical; conditions: for maximal increase of VCP activity / Maximum % Activity (95% CI): WT VCP; for maximal increase of VCP activity: increase over baseline; for Maximum % Activity (95% CI): 50 nM VCP, 62.5 μM ATP, Kinase-Glo; for recombinant WT VCP ATPase activity (in words): luciferase-based Kinase-Glo assay
In short: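 Titration of activator concentrations against 50 nM His-tagged recombinant VCP, no cofactors, with 62.5 µM ATP. Buffer: 25 mM HEPES pH 7.5, 100 mM NaCl, 10 mM MgCl2, 2% DMSO. Incubated 1 h at 25°C, then 20 min with Kinase-Glo reagent at room temperature, read by luminescence. Fitted to a 3-parameter dose curve with profile-likelihood 95% CI; n=3 with 3 technical replicates.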

WT VCP + Ufd1/Nploc4 = WT VCP + Ufd1/Nploc4 (Mus musculus, UniProt Q01853); test: Kinase-Glo ATPase assay of recombinant VCP with UFD1/NPLOC4 cofactors; assay type: biochemical; conditions: for Maximum % Activity (95% CI) / EC50: WT VCP + Ufd1/Nploc4, 50 nM each, 62.5 μM ATP; for EC50: read-out: EC50 (μM) (95% CI)
In short: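 50 nM His-tagged recombinant VCP was mixed with 50 nM co-purified UFD1/NPLOC4 complex (1:1 molar) in 25 mM HEPES pH 7.5, 100 mM NaCl, 10 mM MgCl2, 2% DMSO. Added 62.5 µM ATP and a range of activator concentrations, then incubated 1 h at 25°C. ATP remaining was read by Kinase-Glo luminescence after 20 min at room temperature. 3-parameter dose-curve fit with profile-likelihood 95% CI; n=3, 3 technical replicates.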

recombinant WT VCP [2] = target: T1, recombinant WT VCP; test: MESG-PNP; assay type: biochemical; conditions: for increase in kcat: 25 μM activator compared with DMSO; for kcat (nmol Pi / nmol VCP / s) (95% CI): WT VCP with 25 μM compound
In short: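 EnzCheck (MESG-PNP) phosphate-release assay: 50 nM recombinant VCP in ATPase buffer with 2% DMSO, 25 µM compound or DMSO, and various ATP concentrations. Absorbance at 360 nm followed for >15 min at 25°C. Phosphate was quantified from an on-plate standard curve. Initial velocities came from linear fits and were fitted to Michaelis-Menten with asymmetric profile-likelihood 95% CI.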

[3] = target: N-ethylmaleimide-sensitive factor (NSF) (Homo sapiens, UniProt P46459); test: ATPase activity of recombinant NSF; assay type: biochemical; conditions: 25 μM activator, 50 nM NSF, 62.5 μM ATP
VCP (E578Q) = VCP (E578Q) (Mus musculus, UniProt Q01853, E578Q); test: ATPase activity of VCP with D2 Walker B mutation; assay type: biochemical; conditions: 25 μM activator vs DMSO
ND1L (aa1–481) VCP = ND1L (aa1–481) VCP (Homo sapiens, UniProt P55072); test: ATPase activity of truncated ND1L VCP; assay type: biochemical; conditions: 25 μM compound vs DMSO
LD2 (aa442–806) VCP = LD2 (aa442–806) VCP (Homo sapiens, UniProt P55072); test: ATPase activity of truncated LD2 VCP; assay type: biochemical; conditions: 25 μM compound vs DMSO
luciferase = test: Luciferase counter-screen: Kinase-Glo without recombinant VCP; assay type: biochemical; conditions: 62.5 μM ATP, increasing compound, no VCP
[4] = system: WT HeLa cells expressing GFP-TDP-4FL; test: Flow cytometry of GFP-TDP-4FL clearance, wild-type HeLa; assay type: cell-based
[5] = system: CRISPR-Cas9 knock-in HeLa cells harboring A232E VCP expressing GFP-TDP-4FL; test: Flow cytometry of GFP-TDP-4FL clearance, A232E knock-in HeLa; assay type: cell-based
[6] = system: CRISPR-Cas9 knock-in HeLa cells harboring R155H VCP expressing GFP-TDP-4FL; test: Flow cytometry of GFP-TDP-4FL clearance, R155H knock-in HeLa; assay type: cell-based
[7] = system: HeLa cells expressing myc-TDP-4FL; test: Sequential extraction and immunoblot of soluble and insoluble TDP-4FL; assay type: cell-based
[8] = system: HeLa cells expressing TDP-4FL; test: Confocal immunofluorescence of intranuclear TDP-4FL inclusion morphology; assay type: cell-based
drosophila model of MSP = conditions: cited from earlier work
[9] = system: R155H/R155H mouse model of MSP; conditions: cited from earlier work
[10] = system: HeLa cells expressing myc-TDP-43; test: Immunofluorescence and immunoblot of myc-TDP-43 under proteasome inhibition; assay type: cell-based
In short: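 For imaging, cells were fixed in 4% paraformaldehyde, permeabilised with 0.1% Triton X-100, stained with anti-myc and DAPI, and imaged by confocal microscopy. For blots, RIPA-soluble and urea-soluble fractions were separated at 100,000 x g, and 25-40 µg protein was immunoblotted with GAPDH as loading control.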

[11] = system: HeLa cells expressing myc-TDP-4FL; test: Anti-myc immunoprecipitation of insoluble TDP-4FL, ubiquitin immunoblot; assay type: cell-based; conditions: MG132 treatment, immunoprecipitation of insoluble fraction
In short: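 Sequential extraction: RIPA, then 100,000 x g for 30 min at 4°C, then urea/thiourea/CHAPS buffer. The urea-soluble fraction was diluted in TBST containing 100 mM NEM and 5 mM EDTA and incubated overnight at 4°C with anti-c-Myc magnetic beads. Elution was in Laemmli buffer with 0.5 mM DTT, 10 min at 99°C, followed by immunoblotting with IR-dye detection.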

[12] = CB5083 + CHX 6 hours after 3 hours MG132
[13] = 5μM UP109 + CHX 4 hours after MG132, vs CHX only

Chain of N-ethylmaleimide-sensitive factor (NSF) (P46459 whole entry): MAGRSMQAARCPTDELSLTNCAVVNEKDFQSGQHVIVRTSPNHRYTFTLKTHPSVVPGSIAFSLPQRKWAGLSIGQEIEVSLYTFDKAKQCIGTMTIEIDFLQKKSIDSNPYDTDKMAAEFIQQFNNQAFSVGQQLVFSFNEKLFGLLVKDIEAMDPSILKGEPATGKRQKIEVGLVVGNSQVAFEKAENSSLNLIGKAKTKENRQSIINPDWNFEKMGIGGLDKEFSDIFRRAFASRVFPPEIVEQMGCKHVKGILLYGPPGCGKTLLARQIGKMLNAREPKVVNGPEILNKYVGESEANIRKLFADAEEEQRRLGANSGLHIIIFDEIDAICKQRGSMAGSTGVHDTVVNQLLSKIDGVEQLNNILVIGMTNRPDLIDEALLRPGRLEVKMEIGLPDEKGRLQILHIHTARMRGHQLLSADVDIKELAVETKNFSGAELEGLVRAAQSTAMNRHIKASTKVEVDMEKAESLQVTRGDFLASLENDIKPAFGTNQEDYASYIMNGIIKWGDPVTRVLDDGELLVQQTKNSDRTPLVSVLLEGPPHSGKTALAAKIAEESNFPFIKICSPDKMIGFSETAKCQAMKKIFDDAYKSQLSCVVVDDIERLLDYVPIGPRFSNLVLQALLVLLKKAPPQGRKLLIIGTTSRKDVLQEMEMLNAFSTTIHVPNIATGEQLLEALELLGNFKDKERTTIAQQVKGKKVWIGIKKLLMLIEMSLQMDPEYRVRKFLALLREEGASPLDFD
Chain of ND1L (aa1–481) VCP (P55072 1-481): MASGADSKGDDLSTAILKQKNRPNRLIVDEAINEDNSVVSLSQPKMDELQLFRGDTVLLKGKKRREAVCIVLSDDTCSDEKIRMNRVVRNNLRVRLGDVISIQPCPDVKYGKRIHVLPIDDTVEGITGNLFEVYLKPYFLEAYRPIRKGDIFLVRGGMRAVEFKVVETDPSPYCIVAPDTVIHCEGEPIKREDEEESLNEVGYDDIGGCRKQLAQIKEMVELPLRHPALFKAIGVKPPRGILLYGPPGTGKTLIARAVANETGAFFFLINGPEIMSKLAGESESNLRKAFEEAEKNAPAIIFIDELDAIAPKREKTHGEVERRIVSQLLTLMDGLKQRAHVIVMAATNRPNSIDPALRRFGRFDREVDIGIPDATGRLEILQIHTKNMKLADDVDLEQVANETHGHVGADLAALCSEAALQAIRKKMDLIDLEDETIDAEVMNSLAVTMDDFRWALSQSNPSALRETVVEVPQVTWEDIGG
T1 sequence (Q01853 whole entry): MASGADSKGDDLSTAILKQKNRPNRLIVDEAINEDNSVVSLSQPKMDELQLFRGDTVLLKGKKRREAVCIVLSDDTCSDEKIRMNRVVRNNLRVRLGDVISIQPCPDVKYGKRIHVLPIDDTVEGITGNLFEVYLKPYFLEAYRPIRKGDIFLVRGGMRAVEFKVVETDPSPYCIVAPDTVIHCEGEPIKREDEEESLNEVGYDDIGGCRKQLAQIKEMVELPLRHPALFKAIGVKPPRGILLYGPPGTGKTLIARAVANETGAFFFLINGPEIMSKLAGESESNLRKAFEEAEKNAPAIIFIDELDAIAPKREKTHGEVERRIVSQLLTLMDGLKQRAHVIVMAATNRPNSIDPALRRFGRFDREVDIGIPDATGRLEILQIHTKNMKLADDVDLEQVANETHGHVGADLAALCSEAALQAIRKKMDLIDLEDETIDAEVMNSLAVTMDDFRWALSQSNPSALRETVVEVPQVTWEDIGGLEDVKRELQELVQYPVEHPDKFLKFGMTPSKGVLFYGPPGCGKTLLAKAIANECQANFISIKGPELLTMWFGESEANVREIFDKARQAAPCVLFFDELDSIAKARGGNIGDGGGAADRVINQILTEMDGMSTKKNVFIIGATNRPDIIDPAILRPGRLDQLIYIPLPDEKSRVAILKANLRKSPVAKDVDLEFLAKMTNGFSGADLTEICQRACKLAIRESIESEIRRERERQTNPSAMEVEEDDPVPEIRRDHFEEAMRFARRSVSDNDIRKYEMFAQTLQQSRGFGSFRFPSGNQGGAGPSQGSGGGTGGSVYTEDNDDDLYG
Chain of WT VCP + Ufd1/Nploc4 (Q01853 whole entry): as above
Chain of WT VCP + Ufd1/Nploc4 (Q92890 whole entry partner): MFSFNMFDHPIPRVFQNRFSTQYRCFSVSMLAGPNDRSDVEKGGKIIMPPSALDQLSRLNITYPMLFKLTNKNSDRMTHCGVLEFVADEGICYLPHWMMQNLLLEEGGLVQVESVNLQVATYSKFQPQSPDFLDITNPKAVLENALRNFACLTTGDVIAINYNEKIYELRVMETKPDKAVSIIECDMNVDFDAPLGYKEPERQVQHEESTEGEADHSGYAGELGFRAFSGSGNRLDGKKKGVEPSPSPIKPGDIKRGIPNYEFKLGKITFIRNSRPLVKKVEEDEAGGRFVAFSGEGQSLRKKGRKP
Chain of WT VCP + Ufd1/Nploc4 (Q8TAT6 whole entry partner): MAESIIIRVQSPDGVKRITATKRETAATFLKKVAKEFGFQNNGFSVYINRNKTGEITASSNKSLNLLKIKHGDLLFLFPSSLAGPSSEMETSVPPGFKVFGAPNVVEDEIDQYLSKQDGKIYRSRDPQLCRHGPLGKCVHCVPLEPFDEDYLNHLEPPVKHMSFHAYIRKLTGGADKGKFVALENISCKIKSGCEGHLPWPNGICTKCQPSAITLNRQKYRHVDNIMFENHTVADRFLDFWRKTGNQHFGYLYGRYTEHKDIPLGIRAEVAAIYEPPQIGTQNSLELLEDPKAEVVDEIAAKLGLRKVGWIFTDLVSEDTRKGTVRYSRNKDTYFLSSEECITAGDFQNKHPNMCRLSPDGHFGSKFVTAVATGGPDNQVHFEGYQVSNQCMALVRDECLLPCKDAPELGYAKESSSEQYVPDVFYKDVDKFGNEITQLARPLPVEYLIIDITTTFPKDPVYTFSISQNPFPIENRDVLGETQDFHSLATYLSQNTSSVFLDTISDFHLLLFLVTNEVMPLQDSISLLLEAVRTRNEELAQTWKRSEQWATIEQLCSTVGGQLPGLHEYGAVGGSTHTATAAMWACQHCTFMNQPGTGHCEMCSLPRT
Chain of VCP (E578Q) (Q01853 whole entry E578Q, the tested form may be a part): as the sequence (Q01853 whole entry) above, with E578Q counted along it
Chain of LD2 (aa442–806) VCP (P55072 442-806): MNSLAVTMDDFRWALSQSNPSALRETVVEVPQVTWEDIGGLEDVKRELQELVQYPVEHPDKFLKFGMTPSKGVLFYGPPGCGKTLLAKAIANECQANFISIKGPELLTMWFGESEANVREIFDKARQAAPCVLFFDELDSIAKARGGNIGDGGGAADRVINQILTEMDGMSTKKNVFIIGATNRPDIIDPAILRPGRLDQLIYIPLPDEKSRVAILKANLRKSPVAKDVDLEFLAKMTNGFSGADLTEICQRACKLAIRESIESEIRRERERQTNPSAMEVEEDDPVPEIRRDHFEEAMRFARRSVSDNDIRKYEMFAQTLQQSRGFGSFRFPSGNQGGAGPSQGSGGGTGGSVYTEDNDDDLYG

SMILES	maximal increase of VCP activity (recombinant WT VCP [1])	Maximum % Activity (95% CI) (recombinant WT VCP [1])	recombinant WT VCP ATPase activity (in words) (recombinant WT VCP [1])	Maximum % Activity (95% CI) (WT VCP + Ufd1/Nploc4)	EC50 (WT VCP + Ufd1/Nploc4)	increase in kcat (recombinant WT VCP [2])	kcat (nmol Pi / nmol VCP / s) (95% CI) (recombinant WT VCP [2])	NSF ATPase activity compared to DMSO [3]	ATPase activity of VCP E578Q (inactive D2, active D1) (VCP (E578Q))	ATPase activity of ND1L construct (ND1L (aa1–481) VCP)	ATPase activity of LD2 construct (LD2 (aa442–806) VCP)	luciferase activity inhibition (luciferase)	also measured
O=C(OCCN(C1=NS(=O)(=O)c2ccccc21)c1ccc(Cl)cc1)c1ccco1 [UP163]	104%	204.0 (189.2, 223.3) %	significantly increased recombinant WT VCP ATPase activity	151.8 (144.7, 160.7) %	8.9 µM	more than 50%	0.366 nmol Pi / nmol VCP / s and 0.366 (0.335, 0.401) nmol Pi / nmol VCP / s	No compound significantly increased ATPase activity	significantly decreased ATPase activity	did not inhibit the ATPase activity	significantly increased ATPase activity	did not inhibit luciferase activity	change in EC50 with UN compared to without UN (WT VCP + Ufd1/Nploc4; recombinant UN 1:1 molar ratio with VCP): no change in EC50
Clc1ccc2[nH]c3c(N4CCC5(CC4)OCCO5)ncnc3c2c1 [UP158]	50%	150.3 (146.6, 154.3) %	significantly increased recombinant WT VCP ATPase activity	152.1 (143.2, 164.4) %	14.3 µM	more than 50%	0.356 nmol Pi / nmol VCP / s and 0.356 (0.320, 0.396) nmol Pi / nmol VCP / s	No compound significantly increased ATPase activity	significantly decreased ATPase activity	did not inhibit the ATPase activity	significantly increased ATPase activity	did not inhibit luciferase activity	–
Cc1cc2c(C(N)=O)cccc2n1-c1nc2c(c(NCc3ccccc3)n1)COCC2 [CB5083]	–	–	–	–	–	–	–	–	–	–	–	–	integrated fluorescence intensity (GFP-TDP-4FL) ([4]; WT cells, CB5083 + CHX 6 hours after 3 hours MG132): significantly higher than CHX only treatment; integrated fluorescence intensity (GFP-TDP-4FL) [5, 12]: greater integrated fluorescence intensity compared to CHX only treatment; integrated fluorescence intensity (GFP-TDP-4FL) [6, 12]: greater integrated fluorescence intensity compared to CHX only treatment; insoluble TDP-4FL protein [7, 12]: residual amounts of insoluble TDP-4FL protein; soluble TDP-4FL protein [7, 12]: significant decrease in soluble TDP-4FL protein; TDP-4FL aggregate morphology [8, 12]: residual irregularly shaped intranuclear TDP-4FL aggregates; altered mitochondrial morphology caused by VCP variants (drosophila model of MSP): reversed; markers of muscle pathology [9]: improved markers of muscle pathology
O=C(CSc1nc2ccccc2c(=O)n1NC(=O)c1ccccc1)c1ccc(Cl)cc1 [UP12]	39%	139.0 (131.9, 149.0) %	significantly increased recombinant WT VCP ATPase activity	124.6 (119.8, 130.2) %	0.648 µM	about 25%	0.309 nmol Pi / nmol VCP / s and 0.309 (0.269, 0.356) nmol Pi / nmol VCP / s	No compound significantly increased ATPase activity	seemed to increase ATPase activity, though not significantly	only compound to increase ATPase activity	significantly increased ATPase activity	did not inhibit luciferase activity	–
CC(C)C[C@@H](C=O)NC(=O)[C@H](CC(C)C)NC(=O)[C@H](CC(C)C)NC(=O)OCc1ccccc1 [MG132] (Cbz-Leu-Leu-Leu-aldehyde)	–	–	–	–	–	–	–	–	–	–	–	–	insoluble TDP-4FL ([7]; 4μM MG132 for 0, 3, or 6 hours): increase in insoluble TDP-4FL; soluble TDP-4FL ([7]; 4μM MG132 for 0, 3, or 6 hours): decrease in soluble TDP-4FL; TDP-4FL inclusion morphology ([8]; 4μM MG132, 3 or 6 hours): coalesced into larger, irregularly shaped aggregates; TDP-43 nuclear morphology ([10]; 4μM MG132): formation of coarse nuclear punctae; insoluble TDP-43 protein ([10]; 4μM MG132 for 0, 3, or 6 hours): increase in insoluble TDP-43 protein; soluble TDP-43 protein ([10]; 4μM MG132 for 0, 3, or 6 hours): reduction in soluble TDP-43 protein; ubiquitination of insoluble myc-TDP-4FL [11]: ubiquitination of TDP-4FL protein
COCCNC(=O)NC(=O)COC(=O)c1cc([N+](=O)[O-])ccc1Sc1nc(C)cs1 [UP109]	97%	197.4 (189.8, 206.1) %	significantly increased recombinant WT VCP ATPase activity	175.3 (164.6, 188.0) %	13.4 µM	100%	0.489 nmol Pi / nmol VCP / s and 0.489 (0.459, 0.520) nmol Pi / nmol VCP / s	No compound significantly increased ATPase activity	decreased ATPase activity, though less than UP158 and UP163 and not significantly	did not inhibit the ATPase activity	significantly increased ATPase activity	did not inhibit luciferase activity	integrated fluorescence intensity (GFP-TDP-4FL) ([4]; 5μM UP109 + CHX 4 hours after 17 hours MG132, vs CHX only): significantly decreased; integrated fluorescence intensity (GFP-TDP-4FL) ([4]; 20μM UP109 + CHX 4 hours after 17 hours MG132): further reduced; integrated fluorescence intensity (GFP-TDP-4FL) ([5]; 5μM UP109 + CHX vs CHX only): significantly decreased integrated fluorescence intensity; integrated fluorescence intensity (GFP-TDP-4FL) ([6]; 5μM UP109 + CHX vs CHX only): significantly decreased integrated fluorescence intensity; insoluble TDP-4FL levels [7, 13]: significant decrease in insoluble TDP-4FL levels; soluble TDP-4FL levels [7, 13]: increase in soluble TDP-4FL levels; TDP-4FL aggregate morphology ([8]; 5μM UP109 + CHX 4 hours after MG132): appeared to be smaller and in some cases revert to small anisosomes

Source: PMC10055171 (bioRxiv, 2023)
